ChEMBL document CHEMBL1144710, “epigenetic multiple ligands: mixed histone/protein methyltransferase, acetyltransferase, and class III deacetylase (sirtuin) inhibitors” (J Med Chem, 2008)
Active and inactive are the calls of the source.

Tests used:
U-937 [1] = assay: Inhibition of histone H4R3 methylation in human U937 cells at 50 uM after 24 hrs; format: functional, cell-based
In short: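 U937 cells treated at 50 µM for 24 h. Histones extracted with Triton buffer, then 0.2 M HCl overnight at 4 °C. 3–10 µg run on 15% SDS-PAGE and immunoblotted with anti-monomethyl-H3K4, monomethyl-H4R3 or dimethyl-H3R17 (1:500, overnight 4 °C), ECL detection. Loading controls: total H4 (H3K4), Ponceau Red (Arg marks).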

[2] = target: T1, Histone-arginine methyltransferase CARM1 (Homo sapiens) (UniProt Q86X55); assay: Inhibition of human recombinant CARM1 assessed as poly(A) binding protein 1 methylation at 100 uM
T1 sequence (whole entry): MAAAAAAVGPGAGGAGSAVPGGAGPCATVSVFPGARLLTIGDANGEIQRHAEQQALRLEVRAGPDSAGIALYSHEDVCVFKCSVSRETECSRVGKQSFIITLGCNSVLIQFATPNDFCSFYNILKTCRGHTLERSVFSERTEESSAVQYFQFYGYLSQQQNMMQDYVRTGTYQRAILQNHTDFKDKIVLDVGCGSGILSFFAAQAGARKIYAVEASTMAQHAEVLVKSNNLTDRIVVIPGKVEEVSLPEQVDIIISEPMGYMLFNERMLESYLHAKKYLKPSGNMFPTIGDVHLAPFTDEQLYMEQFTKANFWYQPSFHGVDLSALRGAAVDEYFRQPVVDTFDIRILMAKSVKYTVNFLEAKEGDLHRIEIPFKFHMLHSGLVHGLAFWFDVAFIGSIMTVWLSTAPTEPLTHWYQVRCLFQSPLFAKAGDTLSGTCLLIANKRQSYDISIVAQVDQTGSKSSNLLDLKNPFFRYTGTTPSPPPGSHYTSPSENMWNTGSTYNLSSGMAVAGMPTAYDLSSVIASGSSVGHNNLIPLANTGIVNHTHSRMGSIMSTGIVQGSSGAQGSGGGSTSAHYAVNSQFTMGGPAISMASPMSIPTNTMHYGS
In short: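 Recombinant enzymes (0.2 µg) with substrate (0.5 µg: Npl3p for PRMT1, PABP1 for CARM1, histone H3 for SET7), 0.5 µM [3H]AdoMet and 100 µM compound in PBS pH 7.4 with 3.3% v/v DMSO, 90 min at 30 °C. Products separated by 10% SDS-PAGE, transferred to PVDF, detected by fluorography on film overnight.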

U-937 [3] = assay: Inhibition of human p300/CBP in U937 cells at 50 uM assessed as histone H3 acetylation; format: cell-based
In short: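 Source was U937 nuclear extract (10 µg per assay) as p300/CBP HAT, with histone H3 substrate and compound at 50 µM or DMSO control for 90 min. Acetyl-H3 detected by indirect ELISA, quantified against acetylated H3 peptide standard curves, […].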

RmtA = RmtA (Emericella nidulans, UniProt Q5VLE3); assay: Inhibition of Aspergillus nidulans RmtA
Sequence of RmtA (Q5VLE3 whole entry, the tested form may be a part): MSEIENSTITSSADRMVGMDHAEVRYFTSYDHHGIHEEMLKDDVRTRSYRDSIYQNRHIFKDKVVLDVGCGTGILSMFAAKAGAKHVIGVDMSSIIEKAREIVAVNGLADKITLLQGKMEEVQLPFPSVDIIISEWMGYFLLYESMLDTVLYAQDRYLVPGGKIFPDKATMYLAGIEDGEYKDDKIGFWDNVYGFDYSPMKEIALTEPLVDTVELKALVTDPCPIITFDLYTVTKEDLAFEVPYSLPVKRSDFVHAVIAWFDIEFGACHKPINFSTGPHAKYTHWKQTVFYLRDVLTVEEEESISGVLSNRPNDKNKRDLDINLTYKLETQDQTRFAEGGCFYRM
In short: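 Enzyme was GST-RmtA fusion expressed in E. coli BL21 and glutathione-affinity purified (500 ng), preincubated with compound for 15 min at room temperature. Then 20 µg chicken erythrocyte core histones and 0.55 µCi [3H]AdoMet were added, 30 min at 30 °C. Stopped with 25% TCA, filtered, counted by liquid scintillation.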

With `O=C1/C(=C/c2cc(Br)c(O)c(Br)c2)COC/C1=C\c1cc(Br)c(O)c(Br)c1` the Activity (U-937 [1]) was “Active”, the Activity [2] was “Active” and the inhibition (U-937 [3]) was 61%. The IC50 (RmtA) was 29 µM.
